Converted amounts (≈) assume the structure as drawn. Some results are limits rather than exact numbers.

Assay [1] concerns Staphylococcus aureus. The experiment in a line: Antibacterial activity against Staphylococcus aureus by serial dilution method. Type of assay: functional. In a few lines:
(§1)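 Two-fold serial broth dilution in Mueller-Hinton broth, final 64-0.25 µg/mL; compounds in DMSO (final ≤0.05%). Mid-log cultures diluted 1000-fold, inoculum 10^5 CFU/mL; oxacillin and norfloxacin as positive controls. After 24 h at 37 °C, growth read at 650 nm on a microtiter ELISA reader; MIC = lowest level giving complete growth inhibition. Run three times.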

In assay [2] the test system is Staphylococcus aureus. The experiment in a line: Antibacterial activity against Staphylococcus aureus RN4220 after 24 hrs by microtiter ELISA. Type of assay: functional. To be noted: RN4220, 24 h. The method in brief: (§2)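 Broth microdilution MIC. Bacteria grown to mid-log phase in Mueller-Hinton broth, diluted 1000-fold, and inoculated at 10^5 CFU/mL. Compounds in DMSO (final ≤0.05%) were given as two-fold serial dilutions, final 64-0.25 µg/mL. Plates were incubated 24 h at 37 °C and growth read at 650 nm. MIC is the lowest concentration giving complete growth inhibition. Three independent experiments; oxacillin and norfloxacin served as positive controls.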

The next assay concerns Streptococcus mutans. The experiment in a line: Antibacterial activity against Streptococcus mutans 3289 after 24 hrs by microtiter ELISA. Type of assay: functional. The conditions noted are these: Streptococcus mutans, 3289, 24 h. The method in brief: as §1
A further assay has as its system Escherichia coli. The assay is described as follows: Antibacterial activity against Escherichia coli KCTC 1924 after 24 hrs by microtiter ELISA. Type of assay: functional. The conditions noted are these: KCTC 1924, 24 h. In a few lines: as §1
A further assay relates to Candida albicans. The experiment in a line: Antifungal activity against Candida albicans 7535 after 24 hrs by microtiter ELISA. Type of assay: functional. The conditions noted are these: Candida albicans, 7535, 24 h. In a few lines: as §1
The subject of assay [3] is Staphylococcus aureus. The assay is described as follows: Antibacterial activity against methicillin-resistant Staphylococcus aureus CCARM 3167 after 24 hrs by microtiter ELISA. Type of assay: functional. The conditions noted are these: CCARM 3167, 24 h. The method in brief:
as §2

The subject of assay [4] is Staphylococcus aureus. The experiment in a line: Antibacterial activity against methicillin-resistant Staphylococcus aureus CCARM 3506 after 24 hrs by microtiter ELISA. Type of assay: functional. The conditions noted are these: CCARM 3506, 24 h. In a few lines:
as §2

The test system of assay [5] is Staphylococcus aureus. The experiment in a line: Antibacterial activity against quinolone-resistant Staphylococcus aureus CCARM 3505 after 24 hrs by microtiter ELISA. The format is functional. The conditions noted are these: CCARM 3505, 24 h. The method in brief: as §2
Assay [6] has as its system Staphylococcus aureus. The experiment in a line: Antibacterial activity against quinolone-resistant Staphylococcus aureus CCARM 3519 after 24 hrs by microtiter ELISA. The format is functional. The conditions noted are these: CCARM 3519, 24 h. In a few lines: as §2
The next assay has as its system L02. The experiment in a line: Cytotoxicity against human L02 cells assessed as inhibition of cell growth measured after 24 hrs by MTT assay. Type of assay: cell-based. The conditions noted are these: L02, 24 h. The method in brief: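 L02 normal human liver cells seeded at 1.8 × 10^4 cells/well in DMEM with 10% FBS and antimycotic. Exposed 24 h at 37 °C, 5% CO2 to 200-1.625 µM, compounds in 10% DMSO. MTT (2.5 mg/mL) added for 4 h, formazan dissolved in DMSO, OD at 570 nm. Untreated cells as negative control; IC50 = 50% growth inhibition; triplicate.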

The target of assay [7] is Dihydrofolate reductase (Homo sapiens) (UniProt P00374). The experiment in a line: Inhibition of human DHFR at 10 umol/L measured after 1.5 hrs by ELISA relative to control.
Sequence of Dihydrofolate reductase (Homo sapiens) (P00374 whole entry, looked up): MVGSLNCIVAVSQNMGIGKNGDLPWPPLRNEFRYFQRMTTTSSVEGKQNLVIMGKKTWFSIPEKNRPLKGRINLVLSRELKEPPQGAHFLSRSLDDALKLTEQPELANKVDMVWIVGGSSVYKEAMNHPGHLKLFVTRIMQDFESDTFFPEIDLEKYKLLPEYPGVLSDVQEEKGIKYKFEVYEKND
In assay [8] the test system is Staphylococcus aureus. The experiment in a line: Antibacterial activity against Staphylococcus aureus RN4220 by serial dilution method. Type of assay: functional. The method in brief: as §2
In assay [9] the test system is Staphylococcus aureus. The assay is described as follows: Antibacterial activity against quinolone-resistant Staphylococcus aureus CCARM 3505 by serial dilution method. The format is functional. In a few lines:
as §2

Turning to `O=C(O)CN1C(=O)/C(=C/c2cn(-c3ccc([N+](=O)[O-])cc3[N+](=O)[O-])nc2-c2ccc(Cl)cc2Cl)SC1=S`, 16 µg/mL (≈ 27.6 µM) was the least that counted as inhibitory against Staphylococcus aureus [1] (MIC).
`NC1=NC(c2cn(-c3ccc([N+](=O)[O-])cc3)nc2-c2ccc(Cl)cc2Cl)N=C(N2CCOCC2)N1` (stereo not given): the MIC against Staphylococcus aureus [2] came out at 2 µg/mL (≈ 3.88 µM); in the assay on Streptococcus mutans it was 8 µg/mL (≈ 15.5 µM); against Escherichia coli, 4 µg/mL (≈ 7.76 µM); with Candida albicans it was 4 µg/mL (≈ 7.76 µM); against Staphylococcus aureus [3] it was 2 µg/mL (≈ 3.88 µM); in the assay with Staphylococcus aureus [4] it was 2 µg/mL (≈ 3.88 µM). The MIC against Staphylococcus aureus [5] and against Staphylococcus aureus [6] was 4 µg/mL (≈ 7.76 µM) in each case. For the same compound, the IC50 in the assay with L02 was more than 100 µM.
Consider `NC1=NC(c2cn(-c3ccc([N+](=O)[O-])cc3)nc2-c2ccc(Cl)cc2Cl)N=C(NCCc2ccccc2)N1` (stereo not given), for which the MIC against Staphylococcus aureus [2], against Streptococcus mutans, with Escherichia coli, against Candida albicans, against Staphylococcus aureus [3] and against Staphylococcus aureus [4] was 1 µg/mL (≈ 1.82 µM) each time. Also, the MIC with Staphylococcus aureus [5] and in the assay on Staphylococcus aureus [6] was 1 µg/mL (≈ 1.82 µM) in each case. In the assay on L02, the IC50 is 50.5 µM. For the same compound, in [7], the inhibition was 92%.
Take `CN(C)C1=NC(c2cn(-c3ccc([N+](=O)[O-])cc3[N+](=O)[O-])nc2-c2ccc(Cl)cc2Cl)N=C(N)N1` (stereo not given): the MIC worked out at 8 µg/mL (≈ 15.4 µM) with Staphylococcus aureus [2]; 8 µg/mL (≈ 15.4 µM) against Streptococcus mutans; 8 µg/mL (≈ 15.4 µM) against Escherichia coli; 8 µg/mL (≈ 15.4 µM) against Candida albicans; 4 µg/mL (≈ 7.72 µM) in the assay with Staphylococcus aureus [3]; 4 µg/mL (≈ 7.72 µM) in the assay on Staphylococcus aureus [4]. Also, the MIC with Staphylococcus aureus [5] amounted to 8 µg/mL (≈ 15.4 µM); in the assay on Staphylococcus aureus [6] it was 16 µg/mL (≈ 30.9 µM). Also, in the assay on L02, the IC50 was more than 100 µM.
In the case of `CN(C)C1=NC(c2cn(-c3ccc([N+](=O)[O-])cc3)nc2-c2ccc(Cl)cc2Cl)N=C(N)N1` (stereo not given), the MIC against Staphylococcus aureus [2] was 2 µg/mL (≈ 4.23 µM); in the assay on Streptococcus mutans, 4 µg/mL (≈ 8.45 µM); with Escherichia coli it was 2 µg/mL (≈ 4.23 µM); against Candida albicans, 4 µg/mL (≈ 8.45 µM); in the assay on Staphylococcus aureus [3] it was 2 µg/mL (≈ 4.23 µM); with Staphylococcus aureus [4], 2 µg/mL (≈ 4.23 µM). For the same compound, the values for the MIC against Staphylococcus aureus [5] and against Staphylococcus aureus [6] were 4 µg/mL (≈ 8.45 µM) and 2 µg/mL (≈ 4.23 µM), respectively. For the same compound, the IC50 in the assay with L02 was more than 100 µM.
In the case of `NC1=NC(c2ccc3cc(OCc4ccc(Cl)cc4Cl)ccc3c2)N=C(N2CCOCC2)N1` (stereo not given), the MIC against Staphylococcus aureus [8] and against Staphylococcus aureus [9] was 1 µg/mL (≈ 2.06 µM) each time.
For `CN(C)C1=NC(c2cn(-c3ccccc3)nc2-c2cccc(Cl)c2)N=C(N)N1` (stereo not given), the MIC turned out to be 4 µg/mL (≈ 10.2 µM) with Staphylococcus aureus [2]; 16 µg/mL (≈ 40.6 µM) in the assay on Streptococcus mutans; 8 µg/mL (≈ 20.3 µM) against Escherichia coli; 8 µg/mL (≈ 20.3 µM) against Candida albicans; 16 µg/mL (≈ 40.6 µM) against Staphylococcus aureus [3]; 16 µg/mL (≈ 40.6 µM) against Staphylococcus aureus [4]. Besides, the MIC against Staphylococcus aureus [5] and in the assay with Staphylococcus aureus [6] was 32 µg/mL (≈ 81.2 µM) in each case.
On to `COc1cccc(-c2nn(-c3ccc([N+](=O)[O-])cc3[N+](=O)[O-])cc2C2N=C(N)NC(N(C)C)=N2)c1` (stereo not given), for which the MIC was found to be 32 µg/mL (≈ 66.7 µM) against Staphylococcus aureus [2]; 64 µg/mL (≈ 133 µM) in the assay on Streptococcus mutans; 32 µg/mL (≈ 66.7 µM) against Escherichia coli; 32 µg/mL (≈ 66.7 µM) in the assay on Candida albicans; 32 µg/mL (≈ 66.7 µM) with Staphylococcus aureus [3]; 32 µg/mL (≈ 66.7 µM) against Staphylococcus aureus [4]. Further, the MIC against Staphylococcus aureus [5] and against Staphylococcus aureus [6] was 64 µg/mL (≈ 133 µM) throughout.
As to `NC1=NC(c2cn(-c3ccc([N+](=O)[O-])cc3[N+](=O)[O-])nc2-c2ccc(Br)cc2)N=C(N2CCOCC2)N1` (stereo not given), the MIC worked out at 8 µg/mL (≈ 14 µM) with Staphylococcus aureus [2]; 16 µg/mL (≈ 28.1 µM) with Streptococcus mutans; 8 µg/mL (≈ 14 µM) against Escherichia coli; 8 µg/mL (≈ 14 µM) against Candida albicans; 8 µg/mL (≈ 14 µM) against Staphylococcus aureus [3]; 4 µg/mL (≈ 7.01 µM) with Staphylococcus aureus [4]. The MIC in the assay with Staphylococcus aureus [5] and in the assay with Staphylococcus aureus [6] was 8 µg/mL (≈ 14 µM) in each case.
For `CN(C)C1=NC(c2cn(-c3ccc([N+](=O)[O-])cc3[N+](=O)[O-])nc2-c2ccc(Br)cc2)N=C(N)N1` (stereo not given), the MIC came to 8 µg/mL (≈ 15.1 µM) against Staphylococcus aureus [2]; 16 µg/mL (≈ 30.3 µM) in the assay on Streptococcus mutans; 8 µg/mL (≈ 15.1 µM) against Escherichia coli; 8 µg/mL (≈ 15.1 µM) against Candida albicans; 8 µg/mL (≈ 15.1 µM) with Staphylococcus aureus [3]; 4 µg/mL (≈ 7.57 µM) in the assay with Staphylococcus aureus [4]. For the same compound, the figures for the MIC in the assay on Staphylococcus aureus [5] and against Staphylococcus aureus [6] were 4 µg/mL (≈ 7.57 µM) and 8 µg/mL (≈ 15.1 µM), respectively.
On to `CN(C)C1=NC(c2cn(-c3ccc([N+](=O)[O-])cc3[N+](=O)[O-])nc2-c2ccc(F)cc2)N=C(N)N1` (stereo not given), for which the MIC in the assay with Staphylococcus aureus [2], with Streptococcus mutans, in the assay with Escherichia coli, with Candida albicans, in the assay with Staphylococcus aureus [3] and in the assay with Staphylococcus aureus [4] was 32 µg/mL (≈ 68.5 µM) each time. The MIC with Staphylococcus aureus [5] and with Staphylococcus aureus [6] was 64 µg/mL (≈ 137 µM) throughout.

The values are drawn from ChEMBL document CHEMBL4316612, “Synthesis of novel dihydrotriazine derivatives bearing 1,3-diaryl pyrazole moieties as potential antibacterial agents” (Bioorg Med Chem Lett, 2019).
